# Screening results as filed in PubChem.
# MBD2 inh – MBD2-methylated oligo binding inhibition; inhibition, % at 4.4 µM; Q9UBB5; hit rate 0.31% among 370,000; TR-FRET, MBD2 binding to methylated oligonucleotide; in the data active = inhibition above about 13%
# Target sequence (Q9UBB5 whole entry, looked up): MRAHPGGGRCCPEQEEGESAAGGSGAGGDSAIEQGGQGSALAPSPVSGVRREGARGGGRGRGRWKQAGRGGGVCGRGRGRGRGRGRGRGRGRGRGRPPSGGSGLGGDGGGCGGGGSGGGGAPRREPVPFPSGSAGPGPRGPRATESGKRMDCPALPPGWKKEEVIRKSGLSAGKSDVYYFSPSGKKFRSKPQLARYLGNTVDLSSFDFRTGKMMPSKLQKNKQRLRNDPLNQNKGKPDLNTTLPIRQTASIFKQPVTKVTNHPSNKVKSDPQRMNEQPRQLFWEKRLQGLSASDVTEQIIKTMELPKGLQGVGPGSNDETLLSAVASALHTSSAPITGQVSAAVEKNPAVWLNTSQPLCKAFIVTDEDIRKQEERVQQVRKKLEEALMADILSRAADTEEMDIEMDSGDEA
# LEDGF integ inh – blocks HIV-1 LEDGF/p75-dependent DNA integration; TR-FRET IN-LEDGF/p75 DNA integration, Eu/Cy5; inhibition, % at 3.7 µM; hit rate 0.64% among 370,000; AID 743269;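 active = inhibition above the screen-wide mean plus 3 SD, cut at about 13% in these data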;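 note: signal is the Cy5 over europium emission ratio at 671 and 618 nm; 0% = plate median of compound wells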
# ASAP1 inh – inhibitors of human ASAP1 ArfGAP activity; ASAP1-stimulated ARF1 GTP hydrolysis, GDP FP detection; inhibition, % at 16.5 µM; AID 624377; hit rate 0.19% among 360,000; Q9ULH1; in the data active = inhibition above about 25%;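 note: 0% = vehicle with enzyme and substrate and 100% = no enzyme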
# TDP2 absorb – blocks human TDP2 phosphodiesterase activity; hit rate 0.34% among 370,000; recombinant TDP2, T5PNP hydrolysis, p-nitrophenol absorbance 415 nm; inhibition, % at 12.8 µM; O95551;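 active = inhibition above the mean of all tested compounds plus 3 SD, set per campaign, cut at about 25% in these data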;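 note: 0% = DMSO with enzyme and 100% = buffer with substrate but no TDP2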
#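 Assay system: Recombinant human TDP2 | Quantity: 120 nM TDP2 per well | Incubation: 2 h at 37 °C | Signal: Epi absorbance | Evaluation: Percent inhibition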
# ARFGAP1 inhibitor – rat ARFGAP1 inhibition. Q62848. Arfgap1-stimulated ARF1 GTP hydrolysis, GDP FP detection. inhibition, % at 16.5 µM. hit rate 0.26% among 360,000;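 active = inhibition above a per-plate limit, mean inhibition of low control wells plus 3 SD, cut at about 25% in these data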;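 note: 0% = DMSO wells with enzyme and 100% = wells lacking Arfgap1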
# Target sequence (Q62848 1-136 limits assumed): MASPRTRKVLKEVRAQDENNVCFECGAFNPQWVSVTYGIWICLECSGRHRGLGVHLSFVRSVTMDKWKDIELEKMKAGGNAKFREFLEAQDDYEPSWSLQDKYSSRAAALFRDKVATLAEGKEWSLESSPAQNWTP
#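 Material – truncated rat Arfgap1 GAP domain · Buffer or medium – HEPES-based buffer, pH 7.5 · Reagent – human ARF1(Δ1-17)-GTP substrate · Dosing – 16.5 µM single point, 1.26% DMSO · Schedule – GTP hydrolysis reaction 2 h at 25 °C · Technique – GDP detection by fluorescence polarization · Benchmarks – No-Arfgap1 wells (100%) versus DMSO full-reaction wells (0%) · Repeats – single replicate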
# UHRF1 MBD2 ctr – human UHRF1 methylated DNA binding inhibitors; hit rate 0.75% among 370,000; UHRF1 binding to methylated oligo, TR-FRET; inhibition, % at 4.4 µM; Q96T88; in the data active = inhibition above about 21%;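 note: UHRF1 SRA domain binding a hemimethylated CpG hairpin DNA probe; 0% = median of test compound wells and 100% = reference inhibitor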
# IN multimer up – activates HIV-1 integrase multimerization in LEDGF counter-screen; shares compounds with LEDGF integ inh; TR-FRET HIV-1 integrase multimerization, biochemical; activation, % at 7.7 µM; hit rate 17% among 2,000; in the data active = activation above about 8.9%
# TR-FRET interf – optically interferes with TR-FRET readout in LEDGF counter-screen. 2,000 tested, under 10 active. inhibition, % at 7.7 µM. TR-FRET optical interference counterscreen, HIV-1 IN multimerization. shares compounds with LEDGF integ inh;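 active = inhibition above the mean over all tested compounds plus 3 SD, which no compound reached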;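 note: 0% = integrase with antibodies and DMSO and 100% = antibodies without integrase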
# IN-LEDGF confirm – LEDGF/p75-dependent HIV-1 integration inhibition, confirmation. shares compounds with LEDGF integ inh. TR-FRET LEDGF/p75-dependent HIV-1 integration, biochemical. inhibition, % at 3.7 µM. hit rate 36% among 2,000. AID 1053136; in the data active = inhibition above about 14%
# Active calls of the source: *; / = not tested or not shown. The list is not random: actives were taken first. Their share in the collection is about 2%.
SMILES,MBD2 inh,LEDGF integ inh,ASAP1 inh,TDP2 absorb,ARFGAP1 inhibitor,UHRF1 MBD2 ctr,IN multimer up,TR-FRET interf,IN-LEDGF confirm
Cc1nn(-c2cc(C(F)(F)F)ccc2Cl)c2nc(C(F)(F)F)[nH]c(=O)c12,3.7,82.5*,7.8,-7.1,2.3,5.9,-0.2,1.1,1.2
Cc1cnc(C)c(N(C)NC(=S)Nc2ccccc2)n1,2.8,16.5*,0.8,7.7,5.0,0.6,0.5,-1.9,-6.8
Oc1ccc(/C=N/N2CCOCC2)c(O)c1O,-3.1,52.0*,7.2,-0.1,1.6,6.6,8.5,-43.1,17.8*
Cc1cccc(NC(=O)C2CCN(C(=O)[C@@H]3Cc4ccccc4CN3)CC2)c1,-3.5,-4.5,-6.2,0.1,4.0,-3.1,/,/,/
CC(C)C[C@@H](CO)N1Cc2nnn(Cc3ccccc3)c2-c2ccccc2S1(=O)=O,-3.5,-1.5,/,0.4,/,0.2,/,/,/
O=C(CCc1ccc(S(=O)(=O)N2CCOCC2)cc1)N/N=C/c1ccc(O)c(O)c1O,-3.1,17.2*,-9.4,-5.1,-0.1,0.9,18.4*,-65.8,27.4*
O=C1CCC(=O)N1c1ccc(-c2nc3sc4c(c3c(=O)o2)CCC4)cc1,6.3,-0.7,2.5,-0.2,-0.9,0.7,/,/,/
Cc1ccc(Cc2c(C3CCCCC3)nc3c(C)cc(Br)cn23)cc1,0.7,1.4,2.4,-4.7,6.7,5.3,/,/,/
O=C(COC(=O)C1CCN(S(=O)(=O)c2ccc3c(c2)OCCO3)CC1)NC1CCCCC1,1.0,-0.9,-16.9,1.1,-2.7,-0.1,/,/,/
COC(=O)[C@]12C=CCN1[C@H](c1ccc(C(F)(F)F)cc1)c1c(c3ccccc3n1S(=O)(=O)c1ccc(C)cc1)C2,-2.7,-1.0,/,-3.2,/,0.6,/,/,/
O=C1C=CC(=O)c2c(O)c(CO)c(CO)c(O)c21,57.3*,76.9*,-8.5,27.5*,-35.4,86.8*,32.2*,-162.2,79.8*
O=C(CC1CCCC1)N1CC[C@H]2[C@H](CCCN2Cc2cc(F)cc(F)c2)C1,-1.4,5.3,/,1.2,/,1.4,/,/,/
COc1ccc(/C=N/Nc2nc(N)cc(Cl)n2)cc1OC,-2.3,28.3*,1.2,0.0,3.9,-3.4,2.6,-13.1,-5.3
CC(C)[C@H](NS(=O)(=O)c1ccc2c(c1)OCCO2)C(=O)OCC(=O)Nc1cccc(Cl)c1Cl,-5.7,18.1*,7.3,-5.7,-3.1,-2.8,0.7,-3.5,-1.5
CCc1ccc(NC(=O)C2CCN(C(=O)[C@@H]3Cc4ccccc4CN3)CC2)cc1,4.1,2.0,-9.7,0.8,-3.6,-1.1,/,/,/
Cc1ccc(-c2nnc3n2N=C(c2ccc4ccccc4c2)CS3)cc1,3.4,-0.1,/,-9.8,/,-0.6,/,/,/
Cc1ccccc1NS(=O)(=O)c1ccc(C(=O)N2CCN(c3ccccn3)CC2)cc1,-1.2,4.0,5.1,1.1,9.6,1.1,/,/,/
CC(C)C[C@H]1CN([C@@H](Cc2ccccc2)CN2CCC[C@H]2CN2C(=O)C(=O)NC[C@@H]2Cc2ccccc2)C(=O)C(=O)N1CC1CCCCCC1,-0.3,20.7*,14.6,-8.1,11.4,3.0,0.8,-4.0,1.0
Nn1c(SCC(=O)N2CCCCCC2)nnc1-c1ccncc1,-1.3,25.6*,4.0,5.3,7.0,2.2,0.5,-2.7,0.8
COCCNC(=O)CSC1=N/C(=C/c2ccc(Cl)c(Cl)c2)C(=O)N1c1ccccc1F,2.3,91.5*,-10.3,-3.7,10.9,0.9,0.0,0.0,-3.0
CN(C)/C=C/c1oc2ccc(O)cc2c1[N+](=O)[O-],-15.8,18.3*,3.9,7.4,3.7,-21.8,19.2*,-96.5,7.0
CCCc1cc(=O)oc2cc(OCC(=O)NCC3CCC(C(=O)O)CC3)ccc12 (centres undefined),-1.6,33.2*,3.2,0.2,3.3,-2.0,-4.0,14.4,0.5
O=C(CC1CCCC1)N[C@@H](Cc1cccnc1)C(=O)N1CCC[C@H]1C(=O)NCCc1ccccc1Cl,6.2,0.8,6.0,2.0,-2.7,1.6,/,/,/
CCC(CC)C(=O)N(C)c1c(C)nc2c(OCc3ccc(F)c(F)c3)cccn12,2.5,21.1*,5.2,1.6,1.8,-0.3,1.4,-4.7,3.4
Oc1ccc(/C=N/N2CCCCC2)c(O)c1O,-2.4,28.2*,1.3,-11.2,-11.7,12.1,4.6,-16.4,24.7*
SMILES,MBD2 inh,LEDGF integ inh,ASAP1 inh,TDP2 absorb,ARFGAP1 inhibitor,UHRF1 MBD2 ctr,IN multimer up,TR-FRET interf,IN-LEDGF confirm
O=C(NCc1ccccc1)C(=O)NCC1COc2ccccc2O1 (centres undefined),5.2,-2.0,-3.9,-2.6,0.6,0.0,/,/,/
O=C(NCCOc1ccccc1)C(=O)c1c[nH]c2ccccc12,-1.1,30.4*,9.9,-8.8,11.4,-0.5,3.3,-12.0,-5.4
N#CCC1(O)C(=O)N(Cc2ccccc2)c2ccccc21 (centres undefined),1.5,76.1*,-1.7,-2.2,7.0,-3.4,0.7,-3.4,-10.2
CCc1ccc(O)c(-c2cc(C(=O)Nc3cccnc3)[nH]n2)c1,3.2,15.3*,-5.8,2.0,8.2,-1.1,-2.5,12.8,-1.1
O=[N+]([O-])c1ccc(N/N=C/c2ccc(O)c(O)c2O)c(S(=O)(=O)N2CCOCC2)c1,-8.8,49.8*,4.1,-7.7,-6.2,-2.4,3.3,-16.6,36.0*
COc1cc2nc(Cl)nc(N3CCOCC3)c2cc1OC,4.0,-2.4,-2.4,10.1,9.4,6.3,/,/,/
O=C(c1ccccc1)c1cccc2ccccc12,-2.2,1.0,-12.8,1.0,1.6,2.3,/,/,/
C=CCn1c(COc2ccc(C)cc2)nnc1SCC(=O)c1ccc(-c2ccccc2)cc1,-1.2,4.0,/,-9.2,/,2.7,/,/,/
COc1ccc(CNC(=O)CN(CCC(C)C)S(=O)(=O)c2ccc3c(c2)OCCO3)cc1,-0.4,22.6*,-1.2,9.2,-3.4,1.7,5.5,-27.9,-0.1
Fc1ccccc1N1CCN(C2CCCN(Cc3ccccc3C(F)(F)F)C2)CC1 (centres undefined),-2.6,16.1*,-16.9,-22.8,-13.2,0.1,0.1,-0.4,2.3
CC(=O)N1CCc2c1cccc2S(=O)(=O)NC(CC(C)C)C(=O)Nc1ccc(F)cc1Cl (centres undefined),3.9,1.5,/,6.0,/,-1.7,/,/,/
COCCCNC(=O)c1ccc(Cn2c(=O)c3ccccc3n(Cc3ccc(Br)cc3)c2=O)cc1,-0.3,-0.9,/,-2.9,/,0.8,/,/,/
COc1cc(F)cc(C2=CC(=O)C[C@H](c3ccc(F)cc3)C2)c1,-2.3,59.3*,12.9,-4.1,5.1,-2.1,0.2,-0.9,-3.6
O=C1CSC(c2ccc(Cl)c(Cl)c2)N1c1nccs1 (centres undefined),-2.0,18.4*,-3.6,-8.6,-11.4,1.6,-2.2,11.3,-4.2
